Data published in ChEMBL document CHEMBL1156178, “Discovery of novel 6,6-heterocycles as transient receptor potential vanilloid (TRPV1) antagonists” (J Med Chem, 2010).
In brackets after ≈: the same amount, converted by molar mass. Activity calls are given as the source filed them. The rule behind the calls is not given here.

How the values were obtained:
[1] = Plasma concentration in carrageenan treated rat at 3 mg/kg, po administered 2 hrs after carrageenan challenge measured after 1 hr; format: ADME, organism-based; design: dose 3 mg/kg, route oral
Rattus norvegicus [2] = assay: Analgesic activity in rat assessed as complete reversal of carrageenan-induced thermal hyperalgesia at 3 mg/kg, po administered 2 hrs after carrageenan challenge; format: functional, organism-based; design: dose 3 mg/kg
[3] = Equilibrium solubility in at pH 7.4; format: physicochemical; details: buffer
[4] = Plasma concentration in carrageenan treated rat at 0.3 mg/kg, po administered 2 hrs after carrageenan challenge measured after 1 hr; format: ADME, organism-based; design: dose 0.3 mg/kg, route oral
[5] = AUC (0 to 24 hrs) in rat at 1 mg/kg, po; format: ADME, organism-based; design: time < 24 hr, dose 1 mg/kg, route oral; details: plasma
[6] = AUC (0 to 24 hrs) in rat at 100 mg/kg, po; format: ADME, organism-based; design: time < 24 hr, dose 100 mg/kg, route oral; details: plasma
[7] = molecular target: Transient receptor potential cation channel subfamily V member 1 (Rattus norvegicus, UniProt O35433); assay: Inhibition of rat TRPV1 at pH 5 to 5.5
[8] = Volume of distribution in rat at 1 mg/kg, iv and 1 mg/kg, po; format: ADME, organism-based; details: in vivo
[9] = Fraction unbound in rat plasma; format: ADME, cell-free
[10] = Ratio of drug level in brain to plasma in rat at 3 mg/kg, po after 1 hr; format: ADME, organism-based; design: dose 3 mg/kg, route oral
[11] = molecular target: Protein kinase C alpha type (Homo sapiens) (UniProt P17252); assay: Inhibition of PKCalpha at 10 uM
[12] = Metabolic stability in rat liver microsomes assessed as compound remaining at 1 uM after 10 mins by LCMS analysis; format: ADME, Microsome; details: read-out: Activity
Summary of the method: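 Compound (1 μM) incubated at 37 °C with 0.5 mg/mL male pooled rat liver microsomes; NADPH added to start the reaction. Aliquots were taken at 0 and 10 min and quenched into ice-cold acetonitrile with internal standard, then centrifuged. Parent was monitored as the M+1 ion by ESI-LCMS in selected-ion mode. Percent remaining was taken as the 10 min/0 min signal ratio, corrected by internal-standard recovery.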

[13] = Cmax in rat at 10 mg/kg, po; format: ADME, organism-based; design: dose 10 mg/kg, route oral; details: in vivo
[14] = Tmax in rat at 1 mg/kg, iv and 1 mg/kg, po; format: ADME, organism-based; details: in vivo
Rattus norvegicus [15] = assay: Analgesic activity in po dosed rat assessed as reversal of carrageenan-induced thermal hyperalgesia administered 2 hrs after carrageenan challenge; format: functional, organism-based
[16] = Plasma concentration in carrageenan treated rat at 1 mg/kg, po administered 2 hrs after carrageenan challenge measured after 1 hr; format: ADME, organism-based; design: dose 1 mg/kg, route oral
[17] = molecular target: Transient receptor potential cation channel subfamily V member 1 (Homo sapiens, UniProt Q8NER1); assay: Antagonist activity at human recombinant TRPV1 expressed in HEK293 cells assessed as inhibition of capsaicin-induced calcium mobilization by FLIPR assay
[18] = Plasma concentration in complete Freund's adjuvant treated Sprague-Dawley rat at 10 mg/kg, po qd for 2 days administered 24 hrs after CFA challenge after 2 hrs last post dose; format: ADME, organism-based; design: dose 10 mg/kg, route oral
[19] = Protein binding in rat plasma; format: ADME, cell-free; details: read-out: PPB (converted)
[20] = Plasma concentration in complete Freund's adjuvant treated Sprague-Dawley rat at 1 mg/kg, po administered 24 hrs after CFA challenge after 2 hrs post dose; format: ADME, organism-based; design: dose 1 mg/kg, route oral
[21] = Half life in rat at 1 mg/kg, iv and 1 mg/kg, po; format: ADME, organism-based; details: in vivo
[22] = Tmax in rat at 1 mg/kg, po; format: ADME, organism-based; design: dose 1 mg/kg, route oral; details: in vivo
hERG (KCNH2) = hERG (KCNH2) (Homo sapiens, UniProt Q12809); assay: Inhibition of human ERG expressed in COS7 cells at 10 uM by electrophysiology assay; format: cell-based, COS-7; details: COS7 cells expressing human ERG
[23] = AUC (0 to 24 hrs) in rat at 10 mg/kg, po; format: ADME, organism-based; design: time < 24 hr, dose 10 mg/kg, route oral; details: plasma
[24] = Clearance in rat at 1 mg/kg, iv and 1 mg/kg, po; format: ADME, organism-based; details: in vivo
[25] = Plasma concentration in complete Freund's adjuvant treated Sprague-Dawley rat at 10 mg/kg, po qd for 3 days administered 24 hrs after CFA challenge after 2 hrs last post dose; format: ADME, organism-based; design: dose 10 mg/kg, route oral
LLC-PK1 = assay: Efflux ratio of permeability from […] in MDR1 transfected pig LLC-PK1 cells; format: ADME, cell-based, Sus scrofa
[26] = Oral bioavailability in rat at 1 mg/kg; format: ADME, organism-based; details: in vivo
[27] = Plasma concentration in complete Freund's adjuvant treated Sprague-Dawley rat at 1 mg/kg, po qd for 2 days administered 24 hrs after CFA challenge after 2 hrs last post dose; format: ADME, organism-based; design: dose 1 mg/kg, route oral
[28] = molecular target: Mitogen-activated protein kinase 14 (Homo sapiens) (UniProt Q16539); assay: Inhibition of p38alpha at 10 uM
Homo sapiens [29] = species: Homo sapiens; assay: Protein binding in human plasma; details: read-out: PPB (converted)
Rattus norvegicus [30] = assay: Induction of hyperthermia in Sprague-Dawley rat at 3 mg/kg, po after 1 hr; format: organism-based; design: dose 3 mg/kg, route oral; details: in vivo
MDR1 = assay: Apparent permeability across pig LLC-PK1 cells expressing MDR1; format: ADME, cell-based, Sus scrofa
Homo sapiens [31] = species: Homo sapiens; assay: Fraction unbound in human plasma
[32] = Plasma concentration in complete Freund's adjuvant treated Sprague-Dawley rat at 3 mg/kg, po qd for 3 days administered 24 hrs after CFA challenge after 2 hrs last post dose; format: ADME, organism-based; design: dose 3 mg/kg, route oral
[33] = Plasma concentration in complete Freund's adjuvant treated Sprague-Dawley rat at 3 mg/kg, po qd for 2 days administered 24 hrs after CFA challenge after 2 hrs last post dose; format: ADME, organism-based; design: dose 3 mg/kg, route oral
[34] = Cmax in rat at 100 mg/kg, po; format: ADME, organism-based; design: dose 100 mg/kg, route oral; details: in vivo
[35] = Inhibition of PKA at 10 uM
Rattus norvegicus [36] = assay: Induction of hyperthermia in Sprague-Dawley rat at 3 mg/kg, po qd for 4 days; format: organism-based; design: dose 3 mg/kg, route oral; details: in vivo, 96 h
[37] = Plasma concentration in complete Freund's adjuvant treated Sprague-Dawley rat at 1 mg/kg, po qd for 3 days administered 24 hrs after CFA challenge after 2 hrs last post dose; format: ADME, organism-based; design: dose 1 mg/kg, route oral
[38] = Solubility in 0.1 N HCL after 4 hrs by HPLC/MS analysis; format: physicochemical
[39] = molecular target: Mitogen-activated protein kinase 3 (Homo sapiens, UniProt P27361); assay: Inhibition of human ERK1
[40] = molecular target: Insulin receptor (Homo sapiens) (UniProt P06213); assay: Inhibition of insulin receptor at 10 uM
[41] = Cmax in rat at 1 mg/kg, po; format: ADME, organism-based; design: dose 1 mg/kg, route oral; details: in vivo
Rattus norvegicus [42] = assay: Liver blood flow in rat at 1 mg/kg, iv and 1 mg/kg, po; format: ADME, organism-based; details: in vivo
[43] = Plasma concentration in complete Freund's adjuvant treated Sprague-Dawley rat at 3 mg/kg, po administered 24 hrs after CFA challenge after 2 hrs post dose; format: ADME, organism-based; design: dose 3 mg/kg, route oral
Rattus norvegicus [44] = assay: Analgesic activity against CFA-induced inflammatory pain in Sprague-Dawley rat assessed as reversal of decrease in weight bearing at 10 mg/kg, po qd for 3 days administered 24 hrs after CFA challenge; format: functional, organism-based; design: dose 10 mg/kg
[45] = Tmax in rat at 100 mg/kg, po; format: ADME, organism-based; design: dose 100 mg/kg, route oral; details: in vivo
[46] = molecular target: Epidermal growth factor receptor (Homo sapiens) (UniProt P00533); assay: Inhibition of EGFR at 10 uM
[47] = Plasma concentration in complete Freund's adjuvant treated Sprague-Dawley rat at 10 mg/kg, po administered 24 hrs after CFA challenge after 2 hrs post dose; format: ADME, organism-based; design: dose 10 mg/kg, route oral
[48] = Tmax in rat at 10 mg/kg, po; format: ADME, organism-based; design: dose 10 mg/kg, route oral; details: in vivo
Rattus norvegicus [49] = assay: Induction of hyperthermia in Sprague-Dawley rat at 3 mg/kg, po after 10 hrs; format: organism-based; design: dose 3 mg/kg, route oral; details: in vivo
[50] = molecular target: Voltage-gated L-type calcium channel (Rattus norvegicus, UniProt P22002+Q02485+P27732); assay: Inhibition of rat L-type calcium channel
Rattus norvegicus [51] = species: Rattus norvegicus; assay: Analgesic activity against carrageenan-induced thermal hyperalgesia in rat; format: functional; details: read-out: MED
Rattus norvegicus [52] = assay: Clearance in rat at […] iv dose; format: ADME, organism-based; design: dose 1.5 mg/kg, route intravenous; details: in vivo

Chain of Transient receptor potential cation channel subfamily V member 1 (Homo sapiens, UniProt Q8NER1) (Q8NER1 whole entry): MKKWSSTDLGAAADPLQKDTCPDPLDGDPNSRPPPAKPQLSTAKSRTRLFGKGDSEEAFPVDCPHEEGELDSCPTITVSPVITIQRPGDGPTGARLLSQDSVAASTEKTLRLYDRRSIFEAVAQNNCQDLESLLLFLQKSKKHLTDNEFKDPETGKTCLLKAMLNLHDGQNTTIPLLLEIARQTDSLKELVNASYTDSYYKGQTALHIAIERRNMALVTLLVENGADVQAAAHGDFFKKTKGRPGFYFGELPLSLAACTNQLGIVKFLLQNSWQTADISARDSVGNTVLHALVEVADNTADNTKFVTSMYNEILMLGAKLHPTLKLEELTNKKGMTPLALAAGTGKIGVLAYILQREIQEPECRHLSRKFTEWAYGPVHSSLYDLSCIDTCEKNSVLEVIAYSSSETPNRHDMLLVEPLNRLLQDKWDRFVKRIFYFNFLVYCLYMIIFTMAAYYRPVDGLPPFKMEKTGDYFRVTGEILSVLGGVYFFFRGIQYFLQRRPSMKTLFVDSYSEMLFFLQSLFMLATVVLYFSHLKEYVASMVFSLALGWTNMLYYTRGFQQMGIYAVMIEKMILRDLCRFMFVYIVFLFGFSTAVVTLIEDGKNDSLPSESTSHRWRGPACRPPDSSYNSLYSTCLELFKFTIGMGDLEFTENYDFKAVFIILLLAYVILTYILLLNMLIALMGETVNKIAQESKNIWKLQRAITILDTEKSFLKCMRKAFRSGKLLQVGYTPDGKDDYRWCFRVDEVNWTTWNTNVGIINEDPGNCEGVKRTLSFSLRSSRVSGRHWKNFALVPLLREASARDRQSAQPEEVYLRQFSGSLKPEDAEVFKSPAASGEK
Chain of Transient receptor potential cation channel subfamily V member 1 (Rattus norvegicus, UniProt O35433) (O35433 whole entry): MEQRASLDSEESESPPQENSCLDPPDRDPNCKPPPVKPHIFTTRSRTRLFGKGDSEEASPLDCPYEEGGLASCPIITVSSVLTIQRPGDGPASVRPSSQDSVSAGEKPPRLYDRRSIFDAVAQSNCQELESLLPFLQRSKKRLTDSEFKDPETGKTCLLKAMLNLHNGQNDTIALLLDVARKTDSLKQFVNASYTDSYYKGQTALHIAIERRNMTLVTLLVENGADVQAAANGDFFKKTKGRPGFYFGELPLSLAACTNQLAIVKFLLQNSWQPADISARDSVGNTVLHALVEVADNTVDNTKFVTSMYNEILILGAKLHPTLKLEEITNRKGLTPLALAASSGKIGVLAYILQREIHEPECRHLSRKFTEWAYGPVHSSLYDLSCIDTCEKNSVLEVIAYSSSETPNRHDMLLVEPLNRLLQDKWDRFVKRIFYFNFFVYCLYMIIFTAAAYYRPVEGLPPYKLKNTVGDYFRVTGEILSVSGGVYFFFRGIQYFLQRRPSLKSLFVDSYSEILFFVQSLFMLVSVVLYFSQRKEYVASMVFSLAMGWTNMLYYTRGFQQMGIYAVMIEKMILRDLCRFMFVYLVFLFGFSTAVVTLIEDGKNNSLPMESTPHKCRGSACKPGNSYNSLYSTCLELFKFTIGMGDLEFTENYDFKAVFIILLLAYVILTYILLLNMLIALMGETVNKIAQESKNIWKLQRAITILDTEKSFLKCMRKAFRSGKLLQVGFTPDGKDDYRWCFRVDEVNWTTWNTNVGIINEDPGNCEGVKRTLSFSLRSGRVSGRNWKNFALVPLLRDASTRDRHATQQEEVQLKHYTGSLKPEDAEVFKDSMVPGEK
Chain of Mitogen-activated protein kinase 14 (Homo sapiens) (Q16539 whole entry): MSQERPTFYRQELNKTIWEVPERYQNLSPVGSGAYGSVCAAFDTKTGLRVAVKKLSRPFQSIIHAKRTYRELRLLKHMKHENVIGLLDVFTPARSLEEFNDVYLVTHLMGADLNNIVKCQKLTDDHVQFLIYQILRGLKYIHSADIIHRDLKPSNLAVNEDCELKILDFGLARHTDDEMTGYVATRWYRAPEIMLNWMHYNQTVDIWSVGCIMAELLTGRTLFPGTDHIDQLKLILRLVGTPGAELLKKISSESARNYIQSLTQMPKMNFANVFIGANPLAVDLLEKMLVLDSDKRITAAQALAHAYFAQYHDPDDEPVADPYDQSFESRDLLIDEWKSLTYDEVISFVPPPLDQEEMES
Chain of Insulin receptor (Homo sapiens) (P06213 28-758 limits assumed): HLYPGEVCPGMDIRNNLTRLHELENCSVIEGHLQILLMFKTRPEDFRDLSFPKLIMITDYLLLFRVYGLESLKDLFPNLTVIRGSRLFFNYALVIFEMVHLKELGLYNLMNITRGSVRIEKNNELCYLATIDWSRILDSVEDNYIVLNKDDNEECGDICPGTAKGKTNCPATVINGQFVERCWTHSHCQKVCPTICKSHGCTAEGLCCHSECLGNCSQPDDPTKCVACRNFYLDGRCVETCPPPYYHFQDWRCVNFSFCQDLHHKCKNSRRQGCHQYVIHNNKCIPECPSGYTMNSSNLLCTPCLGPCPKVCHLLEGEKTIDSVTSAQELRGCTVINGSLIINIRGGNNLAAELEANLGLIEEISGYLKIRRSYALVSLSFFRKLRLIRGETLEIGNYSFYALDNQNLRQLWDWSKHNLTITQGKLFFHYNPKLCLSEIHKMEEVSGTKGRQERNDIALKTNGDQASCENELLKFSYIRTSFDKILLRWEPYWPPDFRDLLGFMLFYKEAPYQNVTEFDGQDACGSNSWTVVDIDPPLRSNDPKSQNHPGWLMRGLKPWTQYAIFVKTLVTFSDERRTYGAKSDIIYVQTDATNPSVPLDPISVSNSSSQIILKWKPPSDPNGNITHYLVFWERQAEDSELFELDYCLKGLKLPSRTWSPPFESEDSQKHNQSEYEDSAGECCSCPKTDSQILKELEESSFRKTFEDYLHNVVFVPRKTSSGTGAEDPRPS
Chain of Insulin receptor (Homo sapiens) (P06213 763-1382 limits assumed): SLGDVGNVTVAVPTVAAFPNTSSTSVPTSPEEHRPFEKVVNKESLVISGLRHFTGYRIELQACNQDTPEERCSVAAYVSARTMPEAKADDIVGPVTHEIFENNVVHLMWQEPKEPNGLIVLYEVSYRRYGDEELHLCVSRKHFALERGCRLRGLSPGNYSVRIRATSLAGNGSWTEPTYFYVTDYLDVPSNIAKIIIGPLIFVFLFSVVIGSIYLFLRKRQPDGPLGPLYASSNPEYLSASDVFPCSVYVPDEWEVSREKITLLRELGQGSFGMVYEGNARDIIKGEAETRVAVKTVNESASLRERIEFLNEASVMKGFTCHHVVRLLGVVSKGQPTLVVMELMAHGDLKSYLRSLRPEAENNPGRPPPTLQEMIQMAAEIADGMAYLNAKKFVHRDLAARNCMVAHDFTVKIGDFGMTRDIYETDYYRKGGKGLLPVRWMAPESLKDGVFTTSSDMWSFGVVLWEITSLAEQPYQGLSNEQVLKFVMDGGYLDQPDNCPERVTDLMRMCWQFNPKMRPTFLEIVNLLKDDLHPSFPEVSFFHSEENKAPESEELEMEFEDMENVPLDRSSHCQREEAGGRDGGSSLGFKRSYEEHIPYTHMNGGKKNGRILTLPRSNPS
Chain of Mitogen-activated protein kinase 3 (P27361 whole entry): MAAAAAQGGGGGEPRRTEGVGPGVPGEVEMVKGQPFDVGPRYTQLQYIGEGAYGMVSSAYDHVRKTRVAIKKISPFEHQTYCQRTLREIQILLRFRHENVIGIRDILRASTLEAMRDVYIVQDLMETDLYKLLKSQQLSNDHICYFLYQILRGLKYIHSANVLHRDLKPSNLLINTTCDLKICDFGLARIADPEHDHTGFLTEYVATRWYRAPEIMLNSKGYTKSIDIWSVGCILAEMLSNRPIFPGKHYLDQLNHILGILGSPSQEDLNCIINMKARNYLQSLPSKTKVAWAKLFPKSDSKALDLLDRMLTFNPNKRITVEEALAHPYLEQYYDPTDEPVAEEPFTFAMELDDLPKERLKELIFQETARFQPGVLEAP

In the case of `FC(F)(F)c1ccc(Nc2ccnc3nc(-c4ncccc4C(F)(F)F)ccc23)nc1`, the concentration at 1 h [1] is reported as 1400 nM, the Activity (Rattus norvegicus [2]) is reported as “Active” and the solubility thermodynamic [3] is reported as 2 µg/mL (≈ 4.59 µM). It also gave a concentration at 1 h [4] of 60 nM, an AUC(0-t) at 24 h [5] of 0.6 µM·h and an AUC(0-t) at 24 h [6] of 204 µM·h. For the same compound, the IC50 [7] was 3.25 nM, the Vd [8] was 3.9 L/kg and the fraction unbound [9] was 0.107. For the same compound, the Kp at 1 h [10] was 0.3, the inhibition [11] was “inactive” and the remaining at 10 min, 1 µM [12] was 100%. For the same compound, the Cmax [13] was 2870 nM, the Tmax [14] was 1.1 h and the Activity (Rattus norvegicus [15]) was “Dose-dependent effect”. The concentration at 1 h [16] was 300 nM, the IC50 [17] was 2.2 nM and the concentration at 2 h [18] was 5230 nM. The fraction unbound [19] was 0.107, the concentration at 2 h [20] was 100 nM and the half-life [21] was 1.4 h. The Tmax [22] was 1.1 h, the inhibition at 10 µM (hERG (KCNH2)) was 47% and the AUC(0-t) at 24 h [23] was 22.6 µM·h. The clearance [24] was 34 mL/min/kg, the concentration at 2 h [25] was 3260 nM and the Ratio (LLC-PK1) was 1.7. For the same compound, the bioavailability [26] was 52%, the concentration at 2 h [27] was 390 nM and the inhibition [28] was “inactive”. The fraction unbound (Homo sapiens [29]) was 0.065, the Activity (Rattus norvegicus [30]) was “Non-toxic” and the Papp (MDR1) was 29.8 ×10⁻⁶ cm/s. It also gave a fraction unbound (Homo sapiens [31]) of 0.065, a concentration at 2 h [32] of 930 nM and a concentration at 2 h [33] of 1330 nM. For the same compound, the Cmax [34] was 12900 nM, the inhibition [35] was “inactive” and the Activity (Rattus norvegicus [36]) was “Non-toxic”. For the same compound, the concentration at 2 h [37] was 380 nM, the solubility at 4 h [38] was 40 µg/mL (≈ 91.9 µM) and the IC50 [39] was 980 nM. For the same compound, the inhibition [40] was “inactive”, the Cmax [41] was 240 nM and the LBF (Rattus norvegicus [42]) was 45%. For the same compound, the concentration at 2 h [43] was 230 nM, the Activity (Rattus norvegicus [44]) was “Active” and the Tmax [45] was 6 h. For the same compound, the inhibition [46] was “inactive”, the concentration at 2 h [47] was 2300 nM and the Tmax [48] was 3.33 h. The Activity (Rattus norvegicus [49]) was “Non-toxic” and the IC50 [50] was 3000 nM.

In the case of `FC(F)(F)c1ccc(Nc2ncnc3nc(-c4ncccc4C(F)(F)F)cnc23)cc1`, the IC50 [17] is reported as 0.21 nM and the solubility at 4 h [38] is reported as 1 µg/mL (≈ 2.29 µM).

Compound `FC(F)(F)c1ccc(Nc2ccnc3nc(-c4ncccc4C(F)(F)F)ccc23)cc1` has an IC50 [17] of 6.1 nM and a solubility at 4 h [38] of 24 µg/mL (≈ 55.3 µM).

With `COCc1nc(Nc2ccc(C(F)(F)F)cc2)c2ccc(-c3ncccc3C(F)(F)F)cc2n1` the minimal effective dose (Rattus norvegicus [51]) was 0.3 mg/kg.

With `FC(F)(F)c1ccc(Nc2ncnc3cc(-c4ncccc4C(F)(F)F)ccc23)nc1` the remaining at 10 min, 1 µM [12] was 91%, the CL (Rattus norvegicus [52]) was 4.2 (ml/min)/kg and the solubility at 4 h [38] was 33 µg/mL (≈ 75.8 µM).

With `FC(F)(F)c1ccc(Nc2cncc3nc(-c4ncccc4C(F)(F)F)ccc23)nc1` the IC50 [17] was 460 nM and the solubility at 4 h [38] was 20 µg/mL (≈ 45.9 µM).

With `FC(F)(F)c1ccc(Nc2ncnc3cc(-c4ncccc4C(F)(F)F)cnc23)cc1` the IC50 [17] was 0.63 nM and the solubility at 4 h [38] was 6 µg/mL (≈ 13.8 µM).

In the case of `FC(F)(F)c1ccc(Nc2nccc3nc(-c4ncccc4C(F)(F)F)cnc23)nc1`, the IC50 [17] is reported as 79 nM and the solubility at 4 h [38] is reported as 12 µg/mL (≈ 27.5 µM).
